Shown is part of a subset that was picked to be rich in hits.
NLRP3 yeast inh: blocks the NALP3 inflammasome reconstituted in yeast. Yeast reconstituted NLRP3/ASC/caspase-1, beta-gal luminescence, 24 h. inhibition, % at 10 µM. 0.39% of 330,000 active;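 active = inhibition of 50% or more; inactive = inhibition below 50%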;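 also: plate controls were induced DMSO wells for no effect and uninduced yeast grown without galactose for full effect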
T cruzi repl: blocks replication of Trypanosoma cruzi; inhibition, % (test concentration not listed); T. cruzi beta-gal in NIH3T3, luminescence, 90 h; 1.4% of 300,000 active;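 active = mean inhibition across valid replicates above about 55%, limit read from the data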;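 also: signal also drops with host cell toxicity which is not excluded here; 0% = plate median of DMSO wells and 100% = zero luminescence signal; higher percent means less beta-gal luminescence so fewer parasites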
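Test system: β-gal T. cruzi (Tulahuen C4) inside NIH/3T3 cells / Quantity: 5,000 cells/well / Measured by: luminescence from GalScreen with 0.05% NP40, read after 60 min / Medium: DMEM plus 2% FBS / Measure: parasite load inhibition, % / Reagent: Tulahuen C4 trypomastigotes, 5000/well / Schedule: co-culture of at least 90 h after 3 h attachment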
Calb FLC: C. albicans growth modulation with fluconazole. C. albicans CaCi-2 + fluconazole, Alamar Blue growth, 48 h. growth inhibition, % (test concentration not listed). 0.57% of 300,000 active. AID 1979;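 active = growth inhibition above about 58% in most replicates, limit read from the data, passing the limit was not always enough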;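 also: all wells also contain fluconazole at 8 µg/ml as a sub-toxic cotreatment; 0% = median of DMSO wells and 100% = median of geldanamycin control wells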
NALP1 yeast inh: blocks the NALP1 inflammasome reconstituted in yeast | inhibition, % at 10 µM | 0.61% of 280,000 active | S. cerevisiae NALP1/ASC/caspase-1 growth, X-gal OD620, 72 h; in the data active = inhibition mostly above about 24%, no sharp cut-off; inactive = mostly below about 32%
Lmaj promast: inhibitors of Leishmania major promastigote growth; inhibition, % at 10 µM; AID 1063; 9% of 200,000 active; Leishmania major promastigotes, resazurin fluorescence viability; in the data active = inhibition above about 50%;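 also: promastigotes grown with compound for 44 hours at 28 °C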
PolyA inh: yeast polyadenylation inhibition; S. cerevisiae SKY197-pL101 polyadenylation reporter, beta-gal luminescence; efflux-impaired pdr1/pdr3 knockout yeast; score 100 = 6 SD above DMSO; activity score, % at 12 µM; 0.02% of 300,000 active; AID 1875;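 active = lowest replicate activity score at least 50, where 100 means six control SD above control mean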;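 also: yeast exposed to compound for 9 h at 30 °C; higher score means more reporter readthrough which indicates perturbed polyadenylation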
* = called active by the depositor; ? = inconclusive; · = no result given.

SMILES	NLRP3 yeast inh	T cruzi repl	Calb FLC	NALP1 yeast inh	Lmaj promast	PolyA inh
O=C(NCCNC(=O)c1cc(Cl)ccc1Cl)c1ccco1	19.2	8.7	-5.3	24.1	·	1.9
Cc1ccc(C(NC(=O)/C=C\c2ccc3c(c2)OCO3)C(=O)Nc2ccc3c(c2)OCO3)cc1 (configuration not stated)	26.2	?	0.3	1.9	99.8*	-2.3
COc1ccc2c(c1)c(/C=C/c1cc[n+](C)cc1)cn2C	15.5	41.4	81.1*	-30.8	·	-12.8
CS(=O)(=O)N(CC(=O)Nc1ccc2c(c1)OCCO2)Cc1ccc(Cl)cc1	12.9	·	-4.9	·	95.6*	·
CN([C@@H](Cc1ccc(OS(=O)(=O)c2cccc3cnccc23)cc1)C(=O)N1CCN(c2ccccc2)CC1)S(=O)(=O)c1cccc2cnccc12	15.8	57.0*	7.3	25.7	98.2*	-4.4
OCCNCc1cc(Br)ccc1OCc1ccc(Cl)cc1	22.2	-16.8	-20.1	-1.7	92.8*	-6.1

Screening data deposited in PubChem BioAssay by several laboratories.
